# High-throughput results deposited in PubChem BioAssay by Johns Hopkins Ion Channel Center.
# Sampled rows, rich in hits. Any-hit rate of the full collection: about 3.8%.
# Kir21 block = inhibitors of mouse Kir2.1 inward-rectifier potassium channel | Inward rectifier potassium channel 2 (Mus musculus), P35561 | HEK293-Kir2.1, FluxOR thallium flux fluorescence; active compounds read low | B-score at 10 µM | 310,000 compounds, 0.85% hits | AID 1672, 2009;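 active means fluorescence ratio B-score at or below minus 3 SD of library scores, with starting-brightness B-score within 2 SD, cut at about -4.2 in these data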;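 further: channel flux triggered by added potassium and thallium sulfate stimulus; B-score of peak minus minimum fluorescence over baseline after thallium stimulus; more negative B-score means stronger Kir2.1 block with less thallium influx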
# KCNK3 inh = human KCNK3 channel inhibitors, primary screen, CHO cells, FluxOR thallium flux, B-score; Potassium channel subfamily K member 3 (Homo sapiens), O14649; FluxOR fluorescence; active compounds read low; B-score at 10 µM; 340,000 compounds, 0.84% hits;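 active means B-score under library mean minus 4 SD, starting fluorescence ratio at most library mean plus 5 SD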;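 further: more negative B-score means stronger inhibition of thallium flux through KCNK3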
# Target sequence (O14649 whole entry, looked up): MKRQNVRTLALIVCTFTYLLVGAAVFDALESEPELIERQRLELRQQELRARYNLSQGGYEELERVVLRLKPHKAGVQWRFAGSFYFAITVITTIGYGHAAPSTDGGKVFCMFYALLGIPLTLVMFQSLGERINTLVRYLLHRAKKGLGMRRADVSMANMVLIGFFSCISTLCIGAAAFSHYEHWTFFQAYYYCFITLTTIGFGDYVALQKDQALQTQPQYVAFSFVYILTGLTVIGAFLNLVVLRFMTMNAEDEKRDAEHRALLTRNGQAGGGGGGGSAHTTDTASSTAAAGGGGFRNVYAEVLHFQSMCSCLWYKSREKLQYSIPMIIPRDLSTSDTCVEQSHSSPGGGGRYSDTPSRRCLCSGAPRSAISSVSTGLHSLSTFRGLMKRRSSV
# KCNQ1 block = inhibitors of human KCNQ1 channel, primary screen, cell-based, thallium flux, high-throughput. Potassium voltage-gated channel subfamily KQT member 1 (Homo sapiens), P51787. CHO-K1 KCNQ1, FluxOR thallium flux fluorescence; active compounds read high. B-score at 10 µM. 310,000 compounds, 1.3% hits. AID 2642, 2010;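 active means compounds whose thallium flux B-score, printed positive for inhibition, exceeds three library SD while starting fluorescence stays within three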;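 further: channel opened by potassium depolarization with thallium stimulus after 20 min compound exposure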
# hERG rescue = hERG rescue from dofetilide block, primary screen, cell-based, CHO-hERG, FluxOR thallium flux, dofetilide IC70. dofetilide IC70 present. activation (rescue from dofetilide block), less the hit threshold, % at 10 µM. 310,000 compounds, 0.51% hits;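 active means activation above the mean of controls blocked by dofetilide plus 5 SD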;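 further: thallium influx through hERG after potassium depolarization seen as dye fluorescence rise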
# KCNQ1 pot = potentiators or activators of KCNQ1 channel, primary screen, cell-based, thallium flux, high-throughput; Potassium voltage-gated channel subfamily KQT member 1 (Homo sapiens), P51787; CHO-K1 KCNQ1, thallium flux FluxOR fluorescence; active compounds read high; B-score at 10 µM; 310,000 compounds, 0.35% hits; AID 2648, 2010;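 active means fluorescence ratio B-score, a plate-corrected score, at least three library SD, with initial intensity B-score within 5 SD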
#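 Test system: CHO-K1 cells stably expressing KCNQ1 / Medium: assay buffer / Also added: depolarizing K+/Tl+ stimulus, K2SO4 and Tl2SO4 each 12.5 mM in 5x stock / Incubation: 90 min dye loading and 20 min compound exposure, both at room temperature / Signal: thallium influx via FluxOR fluorescence, kinetic imaging / Evaluation: B score of baseline-normalized fluorescence ratio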
# KCNK9 block = KCNK9 potassium channel inhibitors, primary screen, HEK293 cells, thallium flux. Potassium channel subfamily K member 9 (Homo sapiens), Q9NPC2. FluxOR thallium flux fluorescence; active compounds read low. B-score at 10 µM. 310,000 compounds, 1.2% hits. AID 488922, 2010;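 active means ratio B-score over 3 SD below the library mean, with starting fluorescence within 5 SD of its mean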;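 further: negative B-score means less thallium flux so channel inhibition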
# KCNK9 block conf = KCNK9 potassium channel inhibitors, confirmation, HEK293 cells, thallium flux, duplicate; 4,900 compounds, 43% hits; AID 492992, 2010; FluxOR thallium flux fluorescence; inhibition, % at 10 µM; shares compounds with KCNK9 block;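 active means thallium signal inhibited by more than 5 SD of the compound-free buffer control wells, on both duplicate plates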;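 further: 0% = assay buffer control wells without compound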
# Kir21 sel = mouse Kir2.1 channel inhibition, confirmation, selectivity assay for KCNK9 modulator project, cell-based, HEK293, thallium flux | inhibition, % at 10 µM | shares compounds with KCNK9 block | 4,900 compounds, 4% hits | Kir2.1 cells, FluxOR thallium flux fluorescence;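 active means thallium signal drop more than 5 SD beyond the mean of the no-compound control wells, seen in both duplicate plates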;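 further: signal is fluorescence rise after thallium addition divided by baseline fluorescence; plate controls were assay buffer only for no effect and full block by chlorpromazine control for full effect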
# HEK293 Tl ctr = thallium flux in non-induced HEK293 cells, confirmation, counter-screen for KCNK9 inhibitor project, cell-based, second counter screen, non-induced KCNK9-HEK293; shares compounds with KCNK9 block; FluxOR thallium flux; inhibition, % at 10 µM; 4,900 compounds, 40% hits;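 active means thallium signal drop beyond 5 SD of the untreated control mean, on both duplicate plates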;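 further: plate controls were buffer only IC0 wells for no effect and SID17386958 at its maximal inhibitory level for full effect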
# The depositor's hits bear a star; i = inactive; / = no result given.
SMILES,Kir21 block,KCNK3 inh,KCNQ1 block,hERG rescue,KCNQ1 pot,KCNK9 block,KCNK9 block conf,Kir21 sel,HEK293 Tl ctr
O=C(/C=C/c1ccco1)NC(=S)Nc1cccc(-c2nc3ccccc3s2)c1,-0.39,i,i,-11,i,i,i,i,i
CCOC(=O)C(C#N)(Cc1cc(OC)cc(OC)c1)Cc1cc(OC)cc(OC)c1,1.9,i,i,-6,i,-14*,56%*,i,46%*
CC(C)NC(=O)CCS(=O)(=O)c1cccc2nonc12,0.97,i,i,-12,i,i,/,/,/
CCN(CC)CCN(C(=O)c1ccc2c(c1)CCCC2)c1nc2ccc(F)cc2s1,1.1,i,i,-25,i,i,/,/,/
O=C(NCCCN1CCOCC1)c1sc2cc([N+](=O)[O-])ccc2c1Cl,-1.9,i,i,4,i,i,i,i,i
Cc1ccc(-c2ccc(SCC(=O)N3CCCc4ccccc43)nn2)cc1,-0.04,/,i,-10,i,i,i,i,i
C=CCCC1(C)C(=O)N(c2ccccc2)c2ccccc21 (stereo unspecified),-6*,i,i,-8,i,-8.9*,42%*,i,39%*
CCN(CC)c1ccc(/C=N/N2CCN(Cc3cccc4ccccc34)CC2)c(O)c1,-0.61,i,i,-8,i,i,i,i,i
Cc1ccc(-c2ccc(C(=O)O)[nH]2)cc1,-0.16,i,i,-12,i,i,/,/,/
COCCN1Cc2cccc(C(=O)Nc3c(C)cccc3C)c2C1=O,-1,i,i,-7,i,i,/,/,/
O=[N+]([O-])c1cc(Cl)ccc1N1CCN(c2cccc(C(F)(F)F)c2)CC1,-0.7,i,i,-15,i,-12*,75%*,i,51%*
COc1ccc(C(c2sc3nc(C)nn3c2O)N2CCC3(CC2)OCCO3)cc1 (stereo unspecified),1.4,i,i,-2,i,i,/,/,/
COCCN(C(=O)COC(=O)CCc1c[nH]c2ccccc12)c1c(N)n(Cc2ccccc2)c(=O)[nH]c1=O,0.88,i,i,-10,i,i,/,/,/
O=C(Nn1c(SCc2ccc(F)cc2)nc2ccsc2c1=O)c1ccccc1,-0.99,i,i,-11,i,-11*,74%*,i,46%*
O=C(OCCN(C1=NS(=O)(=O)c2ccccc21)c1ccccc1Cl)c1ccc(Cl)cc1,1.3,i,i,-10,i,-8.1*,30%*,i,30%*
CC1(C)Cc2cccc(OCC(=O)OCC(=O)Nc3ccc(C(N)=O)cc3)c2O1,-1.1,i,i,-12,i,i,/,/,/
CCCCC(=NCCc1c(C)[nH]c2ccc(OC)cc12)C1=C(O)CC(c2ccccc2)CC1=O (stereo unspecified),1.3,i,i,-14,i,i,i,i,i
CCCc1cc(-c2nc(-c3ccc(Br)cc3)cs2)ccn1,-0.06,i,i,-6,i,-10*,i,i,26%*
COc1ccc(OCC(=O)Nc2c(C(=O)N(CCN(C)C)Cc3ccco3)oc3ccccc23)cc1,-2.7,i,i,-24,i,i,/,/,/
